Screening data: PubChem, The Scripps Research Institute Molecular Screening Center
PRMT1 inh: inhibitors of human PRMT1; actives 1.3% (n = 370,000); recombinant PRMT1, activity-based probe fluorescence polarization; inhibition, % at 2.79 µM; Q99873;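 active = inhibition above about 21% made by adding two undisclosed values, limit read from the data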
Target sequence (Q99873 whole entry, looked up): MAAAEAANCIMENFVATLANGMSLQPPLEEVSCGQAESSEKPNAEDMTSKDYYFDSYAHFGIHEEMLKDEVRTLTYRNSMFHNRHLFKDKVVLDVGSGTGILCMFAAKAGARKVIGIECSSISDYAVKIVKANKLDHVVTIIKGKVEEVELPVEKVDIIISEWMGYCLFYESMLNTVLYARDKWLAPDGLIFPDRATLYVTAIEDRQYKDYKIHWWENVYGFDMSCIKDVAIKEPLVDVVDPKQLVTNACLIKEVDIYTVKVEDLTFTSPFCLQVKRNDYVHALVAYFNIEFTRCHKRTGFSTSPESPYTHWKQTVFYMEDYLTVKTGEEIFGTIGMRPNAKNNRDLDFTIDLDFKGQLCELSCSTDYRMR
CTSL1 counter: blocks F. hepatica cathepsin L1 in PFM18AAP counter-screen | recombinant F. hepatica cathepsin L1, Z-Leu-Arg-MCA fluorescence | inhibition, % at 5.96 µM | actives 0.49% (n = 300,000) | AID 1906;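 active = inhibition above the mean of all tested compounds plus 3 SD, set per screening campaign, cut at about 17% in these data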
TDP2 inh: TDP2 (human) inhibition, absorbance primary screen | O95551 | recombinant TDP2, T5PNP hydrolysis, p-nitrophenol absorbance 415 nm | inhibition, % at 12.8 µM | actives 0.34% (n = 370,000) | AID 720702;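 active = inhibition above the mean of all tested compounds plus 3 SD, set per campaign, cut at about 25% in these data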
Target sequence (O95551 whole entry, looked up): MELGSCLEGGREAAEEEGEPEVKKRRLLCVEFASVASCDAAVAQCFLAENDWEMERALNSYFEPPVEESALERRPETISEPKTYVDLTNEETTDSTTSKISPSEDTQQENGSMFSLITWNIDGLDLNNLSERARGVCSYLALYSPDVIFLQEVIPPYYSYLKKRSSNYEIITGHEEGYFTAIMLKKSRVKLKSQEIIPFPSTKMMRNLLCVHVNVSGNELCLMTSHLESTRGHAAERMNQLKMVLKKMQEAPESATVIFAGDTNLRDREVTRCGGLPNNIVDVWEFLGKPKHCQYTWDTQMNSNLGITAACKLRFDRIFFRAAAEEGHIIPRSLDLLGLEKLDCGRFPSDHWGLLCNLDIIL
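Assay system: recombinant human TDP2 / Reagent: T5PNP substrate at 5 mM, a TopII-DNA adduct mimic / Measured by: epi absorbance from released p-nitrophenol / Evaluation: % inhibition relative to enzyme-containing and enzyme-free wells / Control set: enzyme-free and DMSO wells / Replicates: each compound tested once, singlicate / Schedule: enzyme reaction with compound for 2 h at 37 °C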
GSTO1 inh: counter-screen for RBBP9 inhibitors: inhibitors of human GSTO1; P78417; recombinant GSTO1, activity-based probe fluorescence polarization; inhibition, % at 5.96 µM; actives 1.1% (n = 300,000); AID 1974;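 active = inhibition above the campaign mean inhibition plus 3 SD, cut at about 35% in these data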
PAD4 FP inh: inhibitors of human PAD4; inhibition, % at 6.36 µM; Q9UM07; actives 0.41% (n = 330,000); recombinant PAD4, RCA probe fluorescence polarization; AID 485272;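 active = percent inhibition above a cutoff equal to the mean of all tested compounds plus 3 SD, cut at about 15% in these data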
Large screens that a line does not name were inactive. In the library only some 2.5% were active in any assay of this set; here they are far more common.

O=C(O)c1[nH]c2ccccc2c1C(c1c(F)cccc1Cl)c1c(C(=O)O)[nH]c2ccccc12	GSTO1 inh 41
COc1ccc(OCC(C)CN2CCC(C(O)(c3ccccc3)c3ccccc3)CC2)cc1 (stereo unspecified)	none (no result: CTSL1 counter, GSTO1 inh, PAD4 FP inh)
COc1cc(CNn2cn[nH]c2=S)cc(Br)c1OCc1ccccc1F	PRMT1 inh 24
C=CCc1cccc(/C=N/c2ncccc2O)c1O	PRMT1 inh 22
CC(=O)N(Cc1ccc(F)cc1)c1cccc(C)c1C	none
Cc1ccc(/C=N/N=C2/NC(=O)C(CC(=O)Nc3ccc(Cl)cc3)S2)o1 (stereo unspecified)	none
Cn1c(=O)oc2cc(S(=O)(=O)NC3CCCCC3)ccc21	none
CCCCCCCCN1CCS(=O)(=O)N(Cc2ccccc2)C(C(=O)OC)C1 (stereo unspecified)	none (no result: CTSL1 counter, GSTO1 inh, PAD4 FP inh)
Cc1[nH]n(-c2ccccc2)c(=O)c1C(c1ccccc1C(=O)O)c1c(C)[nH]n(-c2ccccc2)c1=O	none
O=C(NC1CCCCN(Cc2cccc(Cl)c2)C1=O)c1cccc2nsnc12 (stereo unspecified)	none (no result: CTSL1 counter, GSTO1 inh, PAD4 FP inh)
CSCCC(NC(=O)c1ccccc1Br)C(=O)NCC(c1ccco1)N1CCCCC1 (stereo unspecified)	CTSL1 counter 21
CCOC(=O)[C@@]12CCCC3=C1N(CCC3)C(=O)[C@H]2CC(=O)NCCC(C)C	none (no result: CTSL1 counter, GSTO1 inh, PAD4 FP inh)
ClCc1nnc(-c2ccccc2)o1	GSTO1 inh 102
O=C(CCc1ccccc1-c1ccccc1CCNC(=O)c1ccccc1)NCc1ccccc1	none (no result: CTSL1 counter, GSTO1 inh, PAD4 FP inh)
CCN(CC)c1cccc(OCC(=O)N(C)CCC#N)c1	PAD4 FP inh 45
c1ccc(-c2cc(-c3nnc4sc(Cc5cccs5)nn34)[nH]n2)cc1	none (no result: CTSL1 counter, GSTO1 inh, PAD4 FP inh)
CC1=Nc2ccccc2/C1=C/c1nc(-c2ccc(C)s2)oc1O	CTSL1 counter 25
O=C(O)C1Nc2c(O)cc(Cl)c([N+](=O)[O-])c2C2C=CCC12 (stereo unspecified)	PRMT1 inh 36, GSTO1 inh 57
COc1ccc(C(=O)CCS(=O)(=O)c2ccc(C)cc2)cc1	none
CC(C)CNC(=O)OCc1cn(Cc2cc(F)cc(F)c2)nn1	none (no result: CTSL1 counter, GSTO1 inh, PAD4 FP inh)
O=[N+]([O-])c1ccc(O)c(C=NN2CCCCC2)c1	none (no result: CTSL1 counter, GSTO1 inh, PAD4 FP inh)
CCOC(=O)N1CCN(C(=O)c2ccc(Cl)c(S(=O)(=O)N3CCOCC3)c2)CC1	none
CCCCOCCCNC(=O)C[C@H]1C[C@@]2(C(=O)OC)C(=C[C@H](C(C)(C)C)O[C@@H]2C)N(Cc2ccc(Cl)cc2Cl)C1=O	none (no result: CTSL1 counter, GSTO1 inh, PAD4 FP inh)
O=C(NCc1ccco1)c1nc2nc(-c3cccs3)cc(C(F)(F)F)n2n1	PRMT1 inh 23
COc1ccc(OCc2nnc(SCC(=O)N(C)Cc3ccccc3)n2N)cc1	PRMT1 inh 21
CC1=Nc2ccccc2/C1=C\c1nc(-c2ccccc2)oc1O	CTSL1 counter 17
NS(=O)(=O)c1ccc(N2CCCC2=O)c([N+](=O)[O-])c1	none
COc1cnc(-c2ccccc2)c(-c2ccccc2)n1	none
CC(=O)C1(C(=O)NCc2ccccc2)CC(c2ccccc2C(F)(F)F)=NO1 (stereo unspecified)	none (no result: CTSL1 counter, GSTO1 inh, PAD4 FP inh)
CC(/C=C/C1(O)C(C)CC(O)CC1(C)C)OC1OC(CO)C(O)C(O)C1O (stereo unspecified)	CTSL1 counter 55
CN(C)C(=S)NC(=NCc1ccc([N+](=O)[O-])cc1)c1ccccc1	PRMT1 inh 22
N#Cc1cc(Cl)c(N2CCOCC2)cc1C#N	none
CCS(=O)(=O)CCSc1nc2ccccc2s1	none
Cc1ccc(C(=O)Cn2ncsc2=N)cc1	CTSL1 counter 62
COc1ccc(C(=O)NCc2nnc(SCC(=O)Nc3nc4ccccc4s3)o2)cc1	PRMT1 inh 23
Cc1ccnc(N=Cc2nc(-c3ccccc3Br)oc2O)c1	CTSL1 counter 67
CC(C)C[C@@H]1COc2cc(Br)ccc2S(=O)(=O)N1Cc1cn(Cc2ccco2)nn1	none (no result: CTSL1 counter, GSTO1 inh, PAD4 FP inh)
COc1ccc(CNCC#CC2=CCCCC2)c(OC)c1	none (no result: CTSL1 counter, GSTO1 inh, PAD4 FP inh)
Cc1ccc(NC(=O)C2=C(c3ccccc3)S(=O)(=O)CCS2(=O)=O)cc1	PRMT1 inh 62
Cc1cccc(-c2cccc3c4c([nH]c23)[C@@H]2C[C@H](N(C)C(=S)Nc3ccc(C#N)cc3)[C@H]([C@H](C)O)CN2CC4)c1	none (no result: CTSL1 counter, GSTO1 inh, PAD4 FP inh)
CCn1c(SCC(=O)c2ccc3c(c2)OCCO3)nnc1-c1ccco1	CTSL1 counter 17
O=C(CCl)NCc1cc(-c2ccc(Cl)cc2)no1	CTSL1 counter 35, GSTO1 inh 89
Cc1cc(-n2c(C)cc(C(=O)CCl)c2C)no1	GSTO1 inh 83
COC(=O)[C@]12C[C@H](CC(=O)N3CCOCC3)C(=O)N(CCc3ccc(OC)c(OC)c3)C1=C[C@H](C1CCCC1)O[C@@H]2C	none (no result: CTSL1 counter, GSTO1 inh, PAD4 FP inh)
C#CCNC(=O)C[C@H]1C[C@@]2(C(=O)OC)C(=C[C@H](C3CCCC3)O[C@@H]2C)N(CCc2ccc(OC)c(OC)c2)C1=O	none (no result: CTSL1 counter, GSTO1 inh, PAD4 FP inh)
CN(C(=O)c1cn(C)c2ccccc12)c1ccc(Oc2cccnc2)cc1	none (no result: CTSL1 counter, GSTO1 inh, PAD4 FP inh)
CN(C)c1ccc2nc3ccc(=[N+](C)C)cc-3sc2c1	GSTO1 inh 36
CCOC(=O)[C@@H](CCc1ccccc1)N[C@@H](C)C(=O)N1CCC[C@H]1C(=O)O	none (no result: CTSL1 counter, GSTO1 inh, PAD4 FP inh)
O=C(NCc1ccco1)[C@@H]1CSC2c3ccccc3C(=O)N21 (stereo partly specified)	PRMT1 inh 21
O=S1(=O)N[C@H](Cc2ccccc2)COc2cc(N3CCCC3)ccc21	none (no result: CTSL1 counter, GSTO1 inh, PAD4 FP inh)
O=C(CCn1nnc(-c2cccs2)n1)N1CCOCC1	none (no result: CTSL1 counter, GSTO1 inh, PAD4 FP inh)
O=[N+]([O-])c1ccccc1/C=C/C1Nc2cccc3cccc(c23)N1	PRMT1 inh 21 (no result: CTSL1 counter, GSTO1 inh, PAD4 FP inh)
Cn1c(=O)c(C(=O)COc2ccc(F)cc2Cl)c(N)n(Cc2ccccc2)c1=O	CTSL1 counter 31
COc1ccc(-n2c(C)cc(C(=O)CCl)c2C)cc1	GSTO1 inh 97
Oc1ccccc1CNc1cnc2ccccc2c1	none
CCc1nc2ccc(C(=O)Nc3ccc(NC(C)=O)cc3)cc2nc1CC	none
CCC(C)[C@H](NC(=O)[C@@H]1CSC2c3ccccc3C(=O)N21)C(=O)NCC1CCCO1 (stereo partly specified)	CTSL1 counter 17
O=C(O)C1=NN(c2cc(Cl)c(S(=O)(=O)O)cc2Cl)C(=O)C1	none (no result: CTSL1 counter, GSTO1 inh, PAD4 FP inh)
O=C1N=C(c2ccccc2)S/C1=C\c1cccs1	PRMT1 inh 21
O[C@@H]([C@H](O)[C@H](O)CBr)[C@H](O)CBr	CTSL1 counter 26
COC(=O)[C@]12C[C@H](CC(=O)N3CCCC3)C(=O)N(Cc3ccco3)C1=C[C@H](C1CCCC1)O[C@@H]2C	none (no result: CTSL1 counter, GSTO1 inh, PAD4 FP inh)
COc1cccc(-c2noc(Cn3nc(C)c([N+](=O)[O-])c3C)n2)c1	PRMT1 inh 23
Cc1ccc(NC(=O)c2ccccc2)cc1	none
